Rows were chosen to be rich in hits. Some 12% of all compounds tested hit in one or more screens of this group.
L major viab: Leishmania major promastigote growth inhibition; Leishmania major promastigotes, resazurin fluorescence viability; 200,000 tested, 9% active; inhibition, % at 10 µM; AID 1063; in the data active = inhibition above about 50%;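 note: promastigotes grown with compound for 44 hours at 28 °C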
CHOP inhibitor: CHOP inhibition in unfolded protein response; AID 2732; 220,000 tested, 3.8% active; CHO-K1 CHOP-promoter luciferase, tunicamycin-induced, 15-18 h; inhibition, % at 10 µM;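 active = compounds that reduced the stress-induced luciferase reporter signal by more than about 70% of percent inhibition, limit read from the data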;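 note: 0% = tunicamycin plus vehicle and 100% = wells without tunicamycin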
Dynein transport: dynein cargo transport inhibition; 220,000 tested, 0.47% active; AID 1381; z-score, hits read low; 3617.4 mouse cells, GR-EGFP nuclear translocation imaging; test concentration mostly 20 µM; stimulated with dexamethasone, 1 µM; active compounds read low;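 active = plate z-score of nuclear minus cytoplasmic receptor signal below a set negative limit, without overly bright fluorescence or cell loss, cut at about -3.5 in these data, passing the limit was not always enough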;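 note: z-score of nuclear minus cytoplasmic ring GR-EGFP intensity difference per well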
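medium = tetracycline-free induction medium containing charcoal-stripped FBS | probe or stimulus = dexamethasone, 1.0 µM final | timing = 48 h induction, then 1 h compound, then 30 min agonist, 37 °C | detection = automated 10x imaging of fixed Hoechst-stained cells | read-out basis = nuclear versus cytoplasmic GR-EGFP signal, averaged per well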
bCat nuc transl: modulators of beta-catenin nuclear translocation; HeLa beta-catenin nuclear translocation, immunofluorescence imaging; 190,000 tested, 0.3% active; AID 1665; nuclear translocation activity, % at 5 µM;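 active = nuclear translocation activity above 50% at 5 µM, with a well cell count of 50 or more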;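 note: per-cell ratio of nuclear to cytoplasmic median beta-catenin stain intensity; plate controls were DMSO negative control for no effect and GSK-3 inhibitor IX positive control for full effect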
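Read-out: Nuclear/cytoplasmic beta-catenin signal ratio, % activation | Assay system: Human HeLa cell line | Times: 24 h compound exposure at 37°C, 5% CO2 | Signal: Fluorescence imaging of beta-catenin antibody stain plus DAPI | Dosing: 5 µM primary, 0.02–20 µM confirmation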
Autophagy mod: modulators of autophagy. MEF GFP-LC3 puncta imaging; test concentration mostly 10 µM. calls only at 10 µM (by protocol). 190,000 tested, 0.98% active. AID 463193;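 active = percentage of spot-positive cells more than 3 SD above its plate mean, without a fluorescence outlier flag or 80% toxicity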;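 note: spot-positive cell cutoff set from DMSO-treated cells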
MT stabilizer: microtubule stabilizers in HeLa cells; HeLa tubulin immunostaining HCS, 24 h; share of cells brighter than vehicle mean+2SD; 200,000 tested, 0.83% active; % tubulin-high responders, % at 10 µM;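 active = plate Z-score above 3 for both tubulin-high and condensed-nucleus cell shares, with cell loss under 80%, at 10 µM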;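 note: anti alpha tubulin signal scored within the nucleus-defined area of each cell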
The depositor's hits bear a star.

`COc1cc([C@@H]2C[C@H]3CN(c4ccccc4)C(=O)[C@]34CCCN24)cc(OC)c1OC` gave L major viab 2, CHOP inhibitor 78*, Dynein transport -1.2, bCat nuc transl -2, Autophagy mod inactive and MT stabilizer 3.
Screening CC[n+]1c(/C=C/c2c[nH]c3ccccc23)ccc2cc(C)ccc21 returned L major viab 100*, CHOP inhibitor 75*, Dynein transport -1.1, bCat nuc transl 37, Autophagy mod active and MT stabilizer 80*.
Screening O=c1cc2c(nn1Cc1cccc(Cl)c1)-c1ccccc1CC2 returned L major viab 8, CHOP inhibitor 95*, Dynein transport 0.28, bCat nuc transl -2, Autophagy mod inactive and MT stabilizer 2.
CCCCNc1nc(N(C)c2ccccc2)nc(-n2ccnc2)n1 was read as L major viab 98*, CHOP inhibitor 70, Dynein transport -0.83, bCat nuc transl -2, Autophagy mod inactive and MT stabilizer 7.
Cc1cc(N2CCN(C)CC2)nc2ccc(NC(=S)N3CCCCCC3)cc12 was read as L major viab 22, CHOP inhibitor 17, Dynein transport -0.67, bCat nuc transl -2, Autophagy mod inactive and MT stabilizer 0.
`Cc1cccc(C)c1NC(=O)C(c1ccc(Cl)cc1Cl)N1CCCCC1` (stereo unspecified) gave L major viab 26, CHOP inhibitor 21, Dynein transport 0.16, Autophagy mod inactive and MT stabilizer 1.
`Cn1c(SCc2cccc([N+](=O)[O-])c2)nc2c(c1=O)SCC2` gave L major viab 16, CHOP inhibitor 75*, Dynein transport 0.78, bCat nuc transl -2, Autophagy mod inactive and MT stabilizer 3.
`O=C(CSc1nc2ccccc2n1S(=O)(=O)c1ccccc1)N1CCCC1` gave L major viab 11, CHOP inhibitor 2, Dynein transport -1.1, bCat nuc transl 0, Autophagy mod inactive and MT stabilizer 6.
For O=[N+]([O-])c1ccc(Oc2cccc(Br)c2)c2ccncc12 the results were L major viab 6, CHOP inhibitor 67, Dynein transport -1.2, bCat nuc transl 5, Autophagy mod active and MT stabilizer 2.
For CCN(CC)c1ccc(/C=N/NC(=O)c2cc(C)nc3ccccc23)cc1 the results were CHOP inhibitor 2, Dynein transport 0.07 and bCat nuc transl -1.
For CC(=O)Nc1cccc(Oc2ccc(-c3noc(C)n3)cc2)c1 the results were L major viab 41, CHOP inhibitor 46, Dynein transport -1.1, Autophagy mod inactive and MT stabilizer 2.
CCOc1ccc(N(CC(=O)Nc2ccccc2C)S(=O)(=O)c2c(C)noc2C)cc1 was read as L major viab 38, Dynein transport 3.1, bCat nuc transl 68*, Autophagy mod inactive and MT stabilizer 15*.
`CCCOc1ccc(C(=O)NNC(=S)NC(C)=O)cc1` gave L major viab 97*, CHOP inhibitor 30, Dynein transport 1.9, bCat nuc transl 0, Autophagy mod inactive and MT stabilizer 5.
COc1cccc(C(=O)NN2c3ccccc3CCc3ccccc32)c1 was read as L major viab 8, CHOP inhibitor 92*, Dynein transport 0.29, bCat nuc transl -1, Autophagy mod inactive and MT stabilizer 2.
O=C1NC(c2ccc(Cl)cc2)Nc2ccccc21 (stereo unspecified) was read as L major viab -4, CHOP inhibitor -8, Dynein transport 3.7, bCat nuc transl 1, Autophagy mod inactive and MT stabilizer 22*.
For CC(=NCC1CCCO1)C1=C(O)CC(C)(C)CC1=O (stereo unspecified) the results were L major viab -1, CHOP inhibitor 9, Dynein transport -0.6, bCat nuc transl -2, Autophagy mod inactive and MT stabilizer 2.
For O=C(CN(C(=O)CSc1nc2ccccc2o1)c1ccccc1)NC1CCCCC1 the results were L major viab 0, CHOP inhibitor 39, Dynein transport 0.12, Autophagy mod inactive and MT stabilizer 2.

Screening results deposited in PubChem by several laboratories.
